According to PubChem BioAssay:
Active and inactive are the calls of the source.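 Rule for the calls, unless noted: active = viability at or below 10% of carrier control in both of two separate runs; inconclusive = viability at or below 10% in only one of the two runs; inactive = the rest.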

Experiments:
[1] = Her2 expression decrease, cell viability multiplex – SKBR3 breast tumor cells, AlphaScreen, ATP viability, primary screen (AID 461;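 active = Her2 level under about 52% in both replicate screens, with viability over 70% of control, limit read from the data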;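 for Her2 level: lower value means less Her2 protein in the cells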;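 for viability: percent of carrier control wells set as 100% viability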); conditions: SKBR3 Her2 protein level, 18-24 h, measured here: SKBR3 viability, ATP luminescence, at 10 µM
[2] = target: Receptor tyrosine-protein kinase erbB-2 (Homo sapiens) (UniProt P04626); test: as above; conditions: 18-24 h, at 10 µM, stronger effect = lower value
[3] = reduced viability of SK-BR-3 breast cancer cells – cell-based, 24 h, human, pilot screen (AID 572); conditions: SK-BR-3 viability, CellTiter-Glo luminescence, at 10 µM, stronger effect = lower value;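 note: compound exposure lasted between 18 and 24 h rather than exactly 24 h; 100% = carrier-treated control wells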
[4] = HUVEC growth inhibition – cell-based, human, primary screen (AID 575;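 active = viability at or below 30% in both replicate assays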;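 note: 100% = median of untreated cell wells with 0.1% DMSO on each plate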); conditions: HUVEC proliferation, CellTiter-Glo luminescence, 72 h; at 10 µM; stronger effect = lower value
Outline: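 Test system: primary human umbilical vein endothelial cells; medium: endothelial basal medium with 2% FBS plus growth supplements; dosing: 10 µM compound only; times: 72 h treatment at 37 °C; signal: CTG luminescence; read-out: % viability relative to median vehicle-well signal on each plate; control set: vehicle and MePR control wells; plate: 384-well, collagen-coated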

[5] = H69AR cell proliferation blockers – human, duplicate replicates, primary screen (AID 580;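 active = viability at or under a set limit in both replicates, limit being median viability minus 3 SD, cut at about 48% in these data, passing the limit was not always enough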;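 note: 100% = mean luminescence of untreated wells and 0% = no signal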); conditions: H69AR lung tumor cells viability, ATP luminescence, 72 h; at 10 µM; stronger effect = lower value
[6] = MRP1 drug-resistance reversers in H69AR cells – cell-based, doxorubicin co-treatment, pilot screen (AID 601;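 active = viability loss from added drug above about 55%, and viability with drug at most 40%, in both replicates, limit read from the data, passing the limit was not always enough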); conditions: CellTiter-Glo, 72 h, at 10 µM; for differential viability (reversal): stronger effect = higher value
[7] = yeast transport mutant growth inhibition pilot in 384-well plates, post-Golgi transport modulator project (AID 636; in the data active = inhibition above about 31%); conditions: absorbance 615 nm, about 18 h, stronger effect = higher value
[8] = growth suppression of yeast trafficking mutant, preliminary HTS, modulators of trafficking downstream of Golgi apparatus project, 1536-format plate, OD 615 nm (AID 637; in the data active = inhibition above about 30%); conditions: yeast transport mutant growth, absorbance 615 nm, 18 h; stronger effect = higher value
[9] = H69AR cells + 2 uM doxorubicin, measured here: viability with 2 uM doxorubicin, stronger effect = lower value
[10] = H69AR cells, compound alone cytotoxicity

Chain of Receptor tyrosine-protein kinase erbB-2 (Homo sapiens) (P04626 whole entry, looked up): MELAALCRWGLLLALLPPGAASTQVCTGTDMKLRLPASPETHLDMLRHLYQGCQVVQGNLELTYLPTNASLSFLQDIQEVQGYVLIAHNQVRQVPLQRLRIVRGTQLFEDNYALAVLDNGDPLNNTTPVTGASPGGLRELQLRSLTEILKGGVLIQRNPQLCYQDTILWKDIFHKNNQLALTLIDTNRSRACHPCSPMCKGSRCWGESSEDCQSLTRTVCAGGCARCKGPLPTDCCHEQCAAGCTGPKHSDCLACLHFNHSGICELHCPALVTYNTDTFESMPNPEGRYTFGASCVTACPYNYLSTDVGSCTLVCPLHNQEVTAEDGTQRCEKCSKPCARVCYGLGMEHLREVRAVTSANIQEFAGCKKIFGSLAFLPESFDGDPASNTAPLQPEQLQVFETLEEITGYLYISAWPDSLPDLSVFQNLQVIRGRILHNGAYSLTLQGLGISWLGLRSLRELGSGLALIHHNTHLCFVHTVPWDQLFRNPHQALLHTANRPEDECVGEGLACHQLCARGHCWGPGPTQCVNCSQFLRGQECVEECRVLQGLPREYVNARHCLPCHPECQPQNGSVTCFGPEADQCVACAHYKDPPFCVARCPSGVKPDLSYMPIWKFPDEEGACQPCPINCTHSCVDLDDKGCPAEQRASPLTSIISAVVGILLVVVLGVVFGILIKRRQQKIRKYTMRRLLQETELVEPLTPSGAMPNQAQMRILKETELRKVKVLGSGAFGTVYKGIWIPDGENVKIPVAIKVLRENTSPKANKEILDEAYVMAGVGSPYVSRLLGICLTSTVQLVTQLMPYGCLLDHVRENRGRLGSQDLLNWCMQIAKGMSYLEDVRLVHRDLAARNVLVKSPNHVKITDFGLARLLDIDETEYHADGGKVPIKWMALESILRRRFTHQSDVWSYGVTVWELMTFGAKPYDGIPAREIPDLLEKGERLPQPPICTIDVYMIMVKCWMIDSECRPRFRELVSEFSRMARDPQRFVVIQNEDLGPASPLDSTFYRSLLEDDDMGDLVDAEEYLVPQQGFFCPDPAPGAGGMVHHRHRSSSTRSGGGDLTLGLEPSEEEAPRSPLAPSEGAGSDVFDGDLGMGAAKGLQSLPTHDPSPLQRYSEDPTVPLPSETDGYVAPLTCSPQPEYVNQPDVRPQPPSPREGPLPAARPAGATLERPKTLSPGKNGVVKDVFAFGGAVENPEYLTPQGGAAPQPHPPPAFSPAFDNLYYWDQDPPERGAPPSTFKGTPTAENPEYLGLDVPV

Structure (SMILES) | viability [1] | Her2 level [2] | viability [3] | viability [4] | viability [5] | differential viability (reversal) ([6]; H69AR cells + 2 uM doxorubicin) | viability [6, 9] | viability [6, 10] | inhibition [7] | inhibition [8]
O=C(CC1CCS(=O)(=O)C1)Nc1ccc[nH]c1=O (stereo not given) | 102% | 82.5% (inactive) | 102% (inactive) | 88.1% (inactive) | 106% (inactive) | 14.1% (inactive) | 92.3% | 106% | -4.74% (inactive) | -8% (inactive)
Cc1ccc(N2C(=O)c3ccccc3C2O)nc1 (stereo not given) | 122% | 93% (inactive) | 122% (inactive) | 59.8% (inactive) | 53.6% (inactive) | 0.305% (inactive) | 53.3% | 53.6% | -0.13% (inactive) | -1.83% (inactive)
Clc1cc2c(c(Cn3cnc4ccccc43)c1)OCOC2 | 109% | 106% (inactive) | 109% (inactive) | 87.8% (inactive) | 98% (inactive) | 6.4% (inactive) | 91.6% | 98% | -3.33% (inactive) | -5.57% (inactive)
Cc1cc(C2C(C#N)=C(N)SC(N)=C2C#N)c(C)s1 | 107% | 100% (inactive) | 107% (inactive) | 82.4% (inactive) | 94.7% (inactive) | 7.28% (inactive) | 87.5% | 94.7% | -2.89% (inactive) | 7.21% (inactive)
Cc1noc(C)c1S(=O)(=O)Nc1c(C)n(C)n(-c2ccccc2)c1=O | 108% | 99% (inactive) | 108% (inactive) | 104% (inactive) | 98.4% (inactive) | 8.05% (inactive) | 90.3% | 98.4% | -5.13% (inactive) | -1.11% (inactive)
CCn1c(CC(=O)Nc2cccc(OC)c2)nnc1SCC(=O)Nc1nccs1 | 98% | 102% (inactive) | 98% (inactive) | 94.5% (inactive) | 101% (inactive) | 4.37% (inactive) | 97% | 101% | -7.6% (inactive) | -2.26% (inactive)
CC(=O)N1CCC2(CC1)CC(=O)c1cc(OCC(=O)NCc3ccco3)ccc1O2 | 106% | 112% (inactive) | 106% (inactive) | 106% (inactive) | 83.5% (inactive) | -4.33% (inactive) | 87.9% | 83.5% | 0.92% (inactive) | -3.17% (inactive)
CCN1CCN(c2c(Cl)cccc2NC(=O)c2ccco2)CC1 | 67.5% | 88% (inactive) | 67.5% (inactive) | 98.1% (inactive) | 97.5% (inactive) | 7.33% (inactive) | 90.1% | 97.5% | -3.33% (inactive) | -0.32% (inactive)
COc1ccc(Cc2nc(-c3ccc(NC(=O)c4cccnc4)cc3)no2)cc1 | 109% | 84.5% (inactive) | 109% (inactive) | 123% (inactive) | 17.7% (active) | -0.01% (inactive) | 17.7% | 17.7% | -7.7% (inactive) | 7.94% (inactive)
CCOC(=O)CN1C(=O)C2(OCCCO2)c2ccccc21 | 99% | 109% (inactive) | 99% (inactive) | 99.7% (inactive) | 101% (inactive) | 11.1% (inactive) | 89.7% | 101% | -7.66% (inactive) | -11% (inactive)
Cc1ccc(CCNC(=O)C2CCCN(S(=O)(=O)c3cnc[nH]3)C2)cc1 (stereo not given) | 102% | 121% (inactive) | 102% (inactive) | 101% (inactive) | 101% (inactive) | 6.71% (inactive) | 94% | 101% | -0.8% (inactive) | -2.17% (inactive)
CS(=O)(=O)Nc1ccc(C(=O)NCc2ccco2)cc1 | 88.5% | 106% (inactive) | 88.5% (inactive) | 104% (inactive) | 103% (inactive) | 2.3% (inactive) | 101% | 103% | -1.05% (inactive) | -5.16% (inactive)
COc1ccc(S(=O)(=O)N2CCSC2c2ccccc2)cc1 (stereo not given) | 82% | 90.5% (inactive) | 82% (inactive) | 79.9% (inactive) | 76.9% (inactive) | -13.8% (inactive) | 90.7% | 76.9% | -2.7% (inactive) | -2.95% (inactive)
CC(NC(=O)COc1ccccc1)C(=O)NC1=NCCS1 (stereo not given) | 89% | 124% (inactive) | 89% (inactive) | 88.8% (inactive) | 94.4% (inactive) | 3.6% (inactive) | 90.8% | 94.4% | -4.36% (inactive) | -11.8% (inactive)
